Laboratory results published in ChEMBL document CHEMBL1221390, “Withaferin A, a cytotoxic steroid from Vassobia breviflora, induces apoptosis in human head and neck squamous cell carcinoma” (J Nat Prod, 2010).
pIC50: −log10 of the molar value. Activity calls are given as the source filed them. The calls are words filed in the database; no cut-off is given here.

What was measured:
JMAR [1] = experiment: Induction of apoptosis in human JMAR cells assessed as decrease in procaspase-3 level at 1 to 6 uM after 24 hrs by Western blot analysis; assay type: functional, cell-based
Method in brief: (§1)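 Cells exposed to increasing concentrations for 24 h, lysed in NP-40/Tris pH 7.5 buffer with protease inhibitors, NaF and orthovanadate. Equal protein run on SDS-PAGE, transferred to nitrocellulose. Probed overnight at 4 °C for uncleaved caspase 3 (pro-form) and uncleaved/cleaved PARP; HRP secondary 1 h at room temperature.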

JMAR [2] = experiment: Induction of apoptosis in human JMAR cells assessed as increase in non-viable necrotic cells at 5 uM after 24 hrs by FITC-conjugated annexin V and propidium iodide staining-based flow cytometry; assay type: functional, cell-based
Method in brief: (§2)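 Cells given 5.0 μM for 24 h, harvested, and co-stained at 1×10⁶ cells/mL with annexin V-FITC and PI. Annexin binding buffer added before flow cytometry. Annexin V only scored as early apoptosis, annexin V+PI as late apoptosis, PI only as necrosis. Triplicate; t-test.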

JHU011 = experiment: Induction of apoptosis in human JHU011 cells assessed as mild increase in late apoptotic cells at 5 uM after 24 hrs by FITC-conjugated annexin V and propidium iodide staining-based flow cytometry; assay type: functional, cell-based; method in brief: as §2
[3] = Induction of cell cycle arrest in human JMAR cells assessed as accumulation at G2/M phase at 3 uM after 24 hrs by flow cytometry; assay type: functional
Method in brief: (§3)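 Treated 24 h with 3.0 μM or DMSO vehicle. Cells trypsinized; 1×10⁶ washed in 0.9% NaCl and fixed 30 min at room temperature in cold 70% ethanol/0.9% NaCl. Stained with PI (50 μg/mL in PBS) 30 min, then DNase-free RNase (1 mg/mL) 30 min. Phase distribution (sub-G0, G0/G1, S, G2/M) by flow cytometry.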

JMAR [4] = experiment: Induction of apoptosis in human JMAR cells assessed as increase in early apoptotic cells at 5 uM after 24 hrs by FITC-conjugated annexin V and propidium iodide staining-based flow cytometry; assay type: functional, cell-based; method in brief: as §2
UM-SCC2 [5] = experiment: Induction of apoptosis in human UM-SCC2 cells assessed as increase in late apoptotic cells at 5 uM after 24 hrs by FITC-conjugated annexin V and propidium iodide staining-based flow cytometry; assay type: functional, cell-based; method in brief: as §2
[6] = target: T1, Mitogen-activated protein kinase; ERK1/ERK2 (Homo sapiens) (UniProt P27361+P28482); experiment: Inhibition of ERK1/2 phosphorylation in human UM-SCC2 cells assessed as effect on total protein level at 0.1 to 5 uM after 24 hrs by Western blot analysis; assay type: cell-based
Method in brief: (§4)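 Increasing concentrations for 24 h. NP-40 lysates (with NaF and orthovanadate) cleared at 14,000 × g, equal protein separated by SDS-PAGE and blotted. Probed for phospho-Akt (Ser473), total Akt, phospho-ERK1/2 and total ERK; β-actin loading control. Primary antibody overnight at 4 °C, HRP secondary 1 h.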

[7] = target: T1, Mitogen-activated protein kinase; ERK1/ERK2 (Homo sapiens); experiment: Inhibition of ERK1/2 phosphorylation in human MDA1986 cells assessed as effect on total protein level at 0.1 to 5 uM after 24 hrs by Western blot analysis; assay type: cell-based; method in brief: as §4
[8] = target: T1, Mitogen-activated protein kinase; ERK1/ERK2 (Homo sapiens); experiment: Inhibition of ERK1/2 phosphorylation in human JHU011 cells at 0.1 to 5 uM after 24 hrs by Western blot analysis; assay type: cell-based; method in brief: as §4
[9] = target: RAC-alpha serine/threonine-protein kinase (Homo sapiens) (UniProt P31749); experiment: Inhibition of Akt phosphorylation in human JMAR cells after 24 hrs by Western blot analysis; assay type: cell-based; method in brief: as §4
[10] = target: RAC-alpha serine/threonine-protein kinase (Homo sapiens) (UniProt P31749); experiment: Inhibition of Akt phosphorylation in human JHU011 cells after 24 hrs by Western blot analysis; assay type: cell-based; method in brief: as §4
[11] = target: RAC-alpha serine/threonine-protein kinase (Homo sapiens) (UniProt P31749); experiment: Inhibition of Akt phosphorylation in human MDA1986 cells after 24 hrs by Western blot analysis; assay type: cell-based; method in brief: as §4
[12] = target: RAC-alpha serine/threonine-protein kinase (Homo sapiens) (UniProt P31749); experiment: Inhibition of Akt in human MDA1986 cells assessed as highest required for enzyme activity after 24 hrs by Western blot analysis; assay type: cell-based; method in brief: as §4
[13] = Cytotoxicity against human MDA1986 cells after 72 hrs by MTS assay; assay type: functional, cell-based; conditions: MDA1986, 72 h
Method in brief: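 Cells seeded at 2×10³ per well, grown 24 h, then given serial concentrations (DMSO stock diluted in medium; vehicle controls <0.1% v/v DMSO) for 72 h. MTS added, 3 h at 37 °C, 5% CO₂, absorbance at 490 nm. Viability as fraction of medium-only control; IC50 from viability–concentration curves; triplicate, means of three independent experiments. Cisplatin positive control.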

[14] = Induction of cell cycle arrest in human JMAR cells assessed as accumulation at subG0 phase at 3 uM after 24 hrs by flow cytometry; assay type: functional; method in brief: as §3
Homo sapiens [15] = species on record: Homo sapiens; experiment: Induction of apoptosis in human MDA1986 cells assessed as increase in late apoptotic cells at 5 uM after 24 hrs by FITC-conjugated annexin V and propidium iodide staining-based flow cytometry; assay type: functional, cell-based; method in brief: as §2
UM-SCC2 [16] = experiment: Induction of apoptosis in human UM-SCC2 cells assessed as induction of PRAP cleavage after 24 hrs by Western blot analysis; assay type: functional, cell-based; method in brief: as §1
[17] = target: T1, Mitogen-activated protein kinase; ERK1/ERK2 (Homo sapiens); experiment: Inhibition of ERK1/2 phosphorylation in human MDA1986 cells at 0.1 to 5 uM after 24 hrs by Western blot analysis; assay type: cell-based; method in brief: as §4
[18] = Induction of cell cycle arrest in human MDA1986 cells assessed as accumulation at G2/M phase at 3 uM after 24 hrs by flow cytometry; assay type: functional; method in brief: as §3
JMAR [19] = experiment: Induction of apoptosis in human JMAR cells assessed as increase in late apoptotic cells at 5 uM after 24 hrs by FITC-conjugated annexin V and propidium iodide staining-based flow cytometry; assay type: functional, cell-based; method in brief: as §2
JMAR [20] = experiment: Induction of apoptosis in human JMAR cells assessed as induction of PRAP cleavage after 24 hrs by Western blot analysis; assay type: functional, cell-based; method in brief: as §1
UM-SCC2 [21] = experiment: Induction of apoptosis in human UM-SCC2 cells assessed as decrease in procaspase-3 level at 1 to 6 uM after 24 hrs by Western blot analysis; assay type: functional, cell-based; method in brief: as §1
Homo sapiens [22] = species on record: Homo sapiens; experiment: Induction of apoptosis in human MDA1986 cells assessed as decrease in procaspase-3 level at 1 to 6 uM after 24 hrs by Western blot analysis; assay type: functional, cell-based; method in brief: as §1
[23] = target: RAC-alpha serine/threonine-protein kinase (Homo sapiens) (UniProt P31749); experiment: Inhibition of Akt in human MDA1986 cells assessed as decrease in total protein level at 0.1 to 5 uM after 24 hrs by Western blot analysis; assay type: cell-based; method in brief: as §4

RAC-alpha serine/threonine-protein kinase (Homo sapiens), sequence (P31749 whole entry): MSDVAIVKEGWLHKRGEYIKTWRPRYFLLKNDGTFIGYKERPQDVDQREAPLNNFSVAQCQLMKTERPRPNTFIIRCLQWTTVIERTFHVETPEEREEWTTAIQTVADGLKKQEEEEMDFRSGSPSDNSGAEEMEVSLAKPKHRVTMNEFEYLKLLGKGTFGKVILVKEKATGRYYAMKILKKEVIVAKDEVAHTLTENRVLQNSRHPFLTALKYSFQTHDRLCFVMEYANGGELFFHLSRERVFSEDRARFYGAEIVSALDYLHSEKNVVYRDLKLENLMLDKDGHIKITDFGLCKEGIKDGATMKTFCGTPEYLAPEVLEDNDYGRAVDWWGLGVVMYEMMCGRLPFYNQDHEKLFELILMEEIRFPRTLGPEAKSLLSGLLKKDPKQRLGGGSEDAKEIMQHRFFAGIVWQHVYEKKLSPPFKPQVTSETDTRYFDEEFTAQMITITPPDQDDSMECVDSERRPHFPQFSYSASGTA
T1 sequence (P27361 whole entry, looked up): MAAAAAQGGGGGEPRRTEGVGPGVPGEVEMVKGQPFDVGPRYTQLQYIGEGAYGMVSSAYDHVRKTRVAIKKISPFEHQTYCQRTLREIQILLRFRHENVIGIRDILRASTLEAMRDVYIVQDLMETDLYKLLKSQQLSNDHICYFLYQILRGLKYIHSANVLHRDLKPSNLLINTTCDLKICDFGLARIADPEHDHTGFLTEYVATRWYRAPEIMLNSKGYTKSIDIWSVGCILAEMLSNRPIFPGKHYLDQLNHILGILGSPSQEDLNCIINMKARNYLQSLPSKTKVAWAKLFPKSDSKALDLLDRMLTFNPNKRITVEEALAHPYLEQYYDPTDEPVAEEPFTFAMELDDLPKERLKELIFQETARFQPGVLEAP
T1 sequence (P28482 whole entry, looked up): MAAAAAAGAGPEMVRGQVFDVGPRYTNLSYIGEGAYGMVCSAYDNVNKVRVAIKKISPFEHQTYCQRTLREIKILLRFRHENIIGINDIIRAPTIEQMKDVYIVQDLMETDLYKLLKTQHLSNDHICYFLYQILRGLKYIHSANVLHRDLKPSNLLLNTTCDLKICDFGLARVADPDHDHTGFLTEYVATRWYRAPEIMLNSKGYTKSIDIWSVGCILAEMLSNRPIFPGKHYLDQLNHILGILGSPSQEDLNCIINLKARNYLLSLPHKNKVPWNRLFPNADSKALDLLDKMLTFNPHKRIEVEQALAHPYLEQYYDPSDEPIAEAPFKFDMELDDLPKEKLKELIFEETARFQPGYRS

With `CC1=C(CO)C(=O)O[C@@H]([C@@H](C)[C@H]2CC[C@H]3[C@@H]4C[C@H]5O[C@]56[C@@H](O)C=CC(=O)[C@]6(C)[C@H]4CC[C@]23C)C1` [WITHAFERIN A] the Activity (JMAR [1]) was “Active”, the Activity (JMAR [2]) was “Active” and the Activity (JHU011) was “Active”. For the same compound, the Activity [3] was 42%, the Activity (JMAR [4]) was “Active” and the Activity (UM-SCC2 [5]) was “Active”. The inhibition [6] was “inactive”, the inhibition [7] was “inactive” and the inhibition [8] was “inactive”. For the same compound, the inhibition [9] was “Dose-dependent effect”, the inhibition [10] was “Dose-dependent effect” and the inhibition [11] was “Dose-dependent effect”. The Activity [12] was 2.5 µM, the pIC50 [13] was 6.10 and the Activity [14] was 12%. For the same compound, the Activity (Homo sapiens [15]) was “inactive”, the Activity (UM-SCC2 [16]) was “Dose-dependent effect” and the inhibition [17] was “inactive”. For the same compound, the Activity [18] was 49%, the Activity (JMAR [19]) was “Active” and the Activity (JMAR [20]) was “Dose-dependent effect”. The Activity (UM-SCC2 [21]) was “Active”, the Activity (Homo sapiens [22]) was “Active” and the inhibition [23] was “Active”.
